# Compound activity (PubChem BioAssay)
# PAX8 inh HTS: PAX8 transcriptional activity inhibition. RMG-I TPO-luciferase reporter, SteadyGlo, 24 h. inhibition, % at 12.6 µM. actives 1.2% (n = 360,000). AID 652154;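 active = mean replicate inhibition at least 60% with every replicate also reaching 60%; inconclusive = only one of the two criteria is met; inactive = mean below 60% and not all replicates reaching 60%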;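 also: luciferase light reporting Pax8 driven TPO promoter activity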
# LMP1 NFkB inh: reduces LMP1-driven NF-kappaB luciferase signal; LMP1-induced NF-kappaB luciferase reporter cells, luminescence; inhibition, % at 12.5 µM; actives 0.69% (n = 350,000); AID 504558; in the data active = inhibition above about 41%; inconclusive = no clear call, values can overlap the other calls
# Shn3 3UTR inh: inhibitors of Schnurri-3 3'UTR reporter in osteoblasts; Clone20 osteoblast Shn3 3'UTR firefly luciferase, 24 h; inhibition, % at 12.5 µM; actives 0.52% (n = 360,000); AID 588674;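 active = mean inhibition of at least 75% with every replicate also reaching 75%; inconclusive = mean inhibition at least 75% but some replicate below; inactive = mean inhibition below 75%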
# aSyn 5UTR inh: MLPCN primary screen, SNCA 5' untranslated region | alpha-synuclein 5'UTR reporter, inhibitor activity | inhibition, % (tested at 7.5 µM) | actives 0.82% (n = 300,000); in the data active = inhibition above about 60%; inconclusive = no clear call, values can overlap the other calls;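 also: H4 neuroglioblastoma cells stably carrying SNCA 5'UTR luciferase fusion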
# EWS-Fli inh: EWS/Fli transcriptional activity inhibition; A673 NR0B1-luciferase reporter, viability-normalised; inhibition, % at 12.6 µM; actives 0.67% (n = 350,000);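 active = mean inhibition of at least 50% after viability correction, with every replicate also passing that limit; inconclusive = mean reaches 50% but only one of two replicates passes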;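 also: firefly luciferase signal divided by Alamar Blue viability fluorescence both relative to DMSO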
# FN deposition inh: fibronectin deposition inhibition | AID 743247 | AH1F fibroblasts, Alexa488-fibronectin deposition fluorescence, overnight | inhibition, % at 12.6 µM | actives 0.086% (n = 350,000);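 active = mean inhibition across replicates of 30% or more, regardless of how many single replicates reach that level; inconclusive = mean under 30% yet at least half of replicates reach 30%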
#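 Material – AH1F fibroblast monolayer, labelled fibronectin deposition · Reagent – labelled fibronectin 24 nM · Timing – 1 h adhesion, overnight exposure · Measured by – fluorescence at 485 nm excitation, 525 nm emission · Read-out – inhibition of fibronectin deposition signal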
# Hits are given with their value; - = inactive; ? = inconclusive; . = no result shown. Sampled rows, rich in hits. Any-hit rate of the full collection: about 2.1%.
SMILES,PAX8 inh HTS,LMP1 NFkB inh,Shn3 3UTR inh,aSyn 5UTR inh,EWS-Fli inh,FN deposition inh
O=C(CC(=O)Nc1ccc(Cl)cc1Cl)Nc1ccc(Cl)cc1Cl,-,-,-,-,-,-
CCSc1ncc(Cl)c(C(=O)Nc2ccc(S(=O)(=O)Nc3ncccn3)cc2)n1,-,-,-,-,-,-
COc1ccccc1Nc1cc(C)nc2c(C)ccc([N+](=O)[O-])c12,-,-,-,-,-,-
C[C@H]1CCCCO[C@@H](CN(C)Cc2ccc(Cl)c(Cl)c2)[C@@H](C)CN([C@@H](C)CO)C(=O)c2cc(NC(=O)Nc3ccc(C(F)(F)F)cc3)ccc2O1,83,.,.,.,-,.
N#Cc1ccccc1Cn1cc(/C=C/[N+](=O)[O-])c2ccccc21,-,-,96.2,-,-,-
Cc1cccc(NC(=O)C2CCN(S(=O)(=O)c3cccc4nsnc34)CC2)n1,-,-,-,-,.,-
CCc1ccccc1-n1ncc(C(=O)Nc2ccc(OC)cc2)c1C,-,79,-,.,-,-
COc1cc2nc(N(CCCN(C)C)C(=O)c3ccc(S(=O)(=O)N4CCc5ccccc5C4)cc3)sc2cc1OC,-,-,-,-,-,-
CCOc1ccc(-c2nnn(CC(=O)NCc3ccco3)n2)cc1,-,-,-,-,.,-
O=C(Nc1cc(F)ccc1F)N[C@@H]1CC[C@@H](CCNC(=O)c2cnccn2)O[C@@H]1CO,-,.,.,.,-,-
Cc1cccc(-c2nc3cc(NC(=O)C4CCCO4)ccc3o2)c1 (stereo unspecified),-,-,-,72,.,-
C/C(=N\NC(=O)c1ccc(Cn2cc(Br)cn2)o1)c1cccc(NC(=O)C(C)(C)C)c1,-,-,-,-,.,-
O=[N+]([O-])c1ccc(Sc2ccncn2)c([N+](=O)[O-])c1,105,-,-,.,-,-
CCC(C)c1ccc(NC(=O)c2ccco2)cc1 (stereo unspecified),-,-,-,-,58.0,-
CCOC(=O)c1c(C)[nH]c(C)c1C(=O)CSc1nc2ccccc2c(=O)n1-c1ccc(CC)cc1,-,-,89.8,-,.,-
Cc1ccc(S(=O)(=O)Nc2ccc(O)c3ncccc23)cc1,-,-,92,-,-,-
Cc1nn(CCO)c2nc(-c3cccs3)cc(C(F)(F)F)c12,161,-,-,-,-,-
Cc1ccc(S(=O)(=O)N(C)C[C@H]2OCCCC[C@H](C)Oc3ccc(NS(=O)(=O)c4ccc(Cl)cc4)cc3C(=O)N([C@H](C)CO)C[C@H]2C)cc1,-,.,.,.,-,-
C[C@H](CO)N1C[C@H](C)[C@H](CN(C)C(=O)c2ccccc2)OCCCC[C@H](C)Oc2ccc(NC(=O)Nc3ccc(C(F)(F)F)cc3)cc2C1=O,104,.,.,.,-,.
Cc1cc(C)n(C2CCCCC2OC(=O)c2ccccc2F)n1 (stereo unspecified),-,42,-,-,.,-
CC(C)NC(=O)N1C[C@@H]2C(c3ccccc3)[C@H](C1)N2CC(F)(F)F (stereo partly specified),.,.,.,.,.,-
COc1cc(C(C[N+](=O)[O-])c2c(N)n(C)c(=O)n(C)c2=O)ccc1O (stereo unspecified),-,-,-,-,-,-
C[C@@H]1CN([C@@H](C)CO)C(=O)c2cc(NC(=O)CCCCCC(=O)Nc3ccccc3N)ccc2O[C@H]1CN(C)S(C)(=O)=O,-,.,.,.,-,.
COc1ccc(-c2nc(C(N)=O)c3[nH]c(=O)n(-c4cccc(Cl)c4)c3n2)cc1OC,.,-,-,-,.,.
COc1ccc(OC)c(-c2cnc(OC(C)(C)C)nc2OC(C)(C)C)c1,-,-,-,-,71,-
SMILES,PAX8 inh HTS,LMP1 NFkB inh,Shn3 3UTR inh,aSyn 5UTR inh,EWS-Fli inh,FN deposition inh
CCC(C)Nc1nc(N)c([N+](=O)[O-])c(Nc2cc(OC)ccc2OC)n1 (stereo unspecified),-,-,-,97.1,-,-
Cc1ccc(C(=O)NCC(=O)Nc2ccc3c(c2)CCC3)cc1,.,-,-,.,-,-
C[C@H](CO)N1C[C@H](C)[C@H](CN(C)Cc2ccccc2)Oc2ncc(C#Cc3cccnc3)cc2C1=O,.,.,.,.,-,-
CN(C)S(=O)(=O)c1cccc(NC(=O)c2cccc(S(=O)(=O)N3CCc4ccccc43)c2)c1,-,-,92,.,-,-
CCOC(=O)C(=CNc1ccc(N2CCOCC2)cc1)C(=O)OCC,-,-,-,-,-,-
CCOC(=O)C(=CNc1cc(Cl)c(-c2ccco2)c(Cl)c1)C(=O)OCC,-,-,-,-,-,-
